These results are taken from ChEMBL document CHEMBL1127367, “Antiproliferative properties of polyamine analogues: a structure-activity study” (J Med Chem, 1994).

As usually defined, the Ki is a measure of affinity in units of concentration, obtained from inhibition or displacement. The term IC50 denotes the concentration at which inhibition is half-maximal.

The structures appear in SMILES notation. A value given as a limit tells only on which side of the number the result lay.

Assay [1] has as its target T1, Ornithine decarboxylase (Mus musculus) (UniProt P00860).
T1 sequence (whole entry): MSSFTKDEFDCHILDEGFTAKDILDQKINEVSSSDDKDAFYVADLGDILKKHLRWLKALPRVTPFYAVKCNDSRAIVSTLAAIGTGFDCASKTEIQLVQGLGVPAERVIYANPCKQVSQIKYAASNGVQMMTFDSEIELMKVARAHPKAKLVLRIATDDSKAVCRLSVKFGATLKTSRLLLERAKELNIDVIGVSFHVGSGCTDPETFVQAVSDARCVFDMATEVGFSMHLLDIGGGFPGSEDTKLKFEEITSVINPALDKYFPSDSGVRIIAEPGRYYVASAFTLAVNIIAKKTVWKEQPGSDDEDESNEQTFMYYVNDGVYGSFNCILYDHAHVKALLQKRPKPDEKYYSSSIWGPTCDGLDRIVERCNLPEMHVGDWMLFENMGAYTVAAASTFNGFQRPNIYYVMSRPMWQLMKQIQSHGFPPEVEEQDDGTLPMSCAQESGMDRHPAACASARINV
Kind of assay: Effect of compound on ornithine decarboxylase (ODC)activity expressed as percent of untreated control for ODC (1 uM at 4 h(or 48h)). In outline: (§1)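 L1210 cells exposed to 1 μM analogue for 4 h, or for 48 h in some cases. ODC activity measured as 14CO2 released from [14C]carboxyl-labeled L-ornithine and expressed as % of untreated control.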

Assay [2] has as its target T2, S-adenosylmethionine decarboxylase proenzyme 1 (Mus musculus) (UniProt P0DMN7).
T2 sequence (whole entry): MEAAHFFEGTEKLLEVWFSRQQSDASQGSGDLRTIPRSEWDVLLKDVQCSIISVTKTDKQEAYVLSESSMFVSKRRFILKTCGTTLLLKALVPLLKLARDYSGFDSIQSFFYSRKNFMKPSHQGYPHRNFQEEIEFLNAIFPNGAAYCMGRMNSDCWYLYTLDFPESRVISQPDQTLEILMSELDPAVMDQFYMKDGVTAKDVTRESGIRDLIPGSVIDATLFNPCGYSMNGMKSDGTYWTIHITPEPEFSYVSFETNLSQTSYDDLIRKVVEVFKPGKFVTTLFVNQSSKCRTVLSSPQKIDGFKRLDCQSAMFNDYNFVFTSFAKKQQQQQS
The assay can be described thus: Inhibition of S-Adenosyl-methionine decarboxylase (AdoMetDC) activity. It is filed as functional. Also noted: concentration or dose not given beside the values.

Assay [3] addresses Spermidine/spermine N(1)-acetyltransferase (SAT) (Mus musculus) (UniProt Q6P8J2+P48026). Kind of assay: […] spermidine/spermine N1-Acetyltransferase (SSAT) activity. Also noted: concentration or dose not given beside the values. It is filed as functional.
Assay [4] deals with L1210. Kind of assay: Compound level in L1210 cells after 48 hours of incubation at initial concentration of 500 uM is expressed as nmol/10e6 cells. The class given is functional, Mus musculus. Also noted: unit: nmol/10^6 cells.
Assay [5] relates to L1210. Kind of assay: Compound was evaluated for its impact on spermine levels after 48 hr at concentration 500 uM. It is filed as functional, Mus musculus.
For assay [6], the system named is L1210. Kind of assay: Compound was evaluated for its impact on spermidine levels after 48 hr at concentration 100 uM. It is filed as functional, Mus musculus.
The test system of assay [7] is L1210. The assay can be described thus: Compound was evaluated for its impact on spermidine levels after 48 hr at concentration 500 uM. It is filed as functional, Mus musculus.
Assay [8] deals with L1210. The assay can be described thus: Compound was evaluated for its impact on spermine levels after 48 hr at concentration 100 uM. It is filed as functional, Mus musculus.
The test system of assay [9] is L1210. The assay can be described thus: Compound was evaluated for its impact on putrescine (Put) levels after 48 hr at concentration 500 uM. The class given is functional, Mus musculus.
Assay [10] deals with L1210. Kind of assay: Inhibition of radiolabeled spermidine uptake into L1210 cells in vitro. It is filed as functional, cell-based, Mus musculus.
In assay [11] the test system is L1210. The assay can be described thus: Compound level in L1210 cells after 48 hours of incubation at initial concentration of 100 uM is expressed as nmol/10e6 cells. The class given is functional, Mus musculus. Also noted: unit: nmol/10^6 cells.
Assay [12] relates to L1210. Kind of assay: Compound was evaluated for its impact on putrescine (Put) levels after 48 hr at concentration 100 uM. The class given is functional, Mus musculus.
Assay [13] has as its system L1210. Kind of assay: In vitro inhibition of L1210 growth after 48 hours. It is filed as functional, cell-based. The following applies: Mus musculus, L1210, 48 h. In outline:
(§2)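 Log-phase L1210 cultures (0.5–1.0 × 10^5 cells/mL) treated with analogue diluted in sterile water and filter-sterilized. After 48 h, cells were reseeded and grown a further 48 h for the 96 h point. Cells counted by Coulter counter. % growth = (treated − inoculum)/(untreated − inoculum) × 100.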

Assay [14] relates to L1210. The assay can be described thus: In vitro inhibition of L1210 growth after 96 hours. It is filed as functional, cell-based. The following applies: Mus musculus, L1210, 96 h. The gist of the method: as §2
The target of assay [15] is T1, Ornithine decarboxylase (Mus musculus). Kind of assay: Inhibition of ornithine decarboxylase (ODC) activity. It is filed as functional. The arrangement: concentration or dose not given beside the values.
Assay [16] has as its system S-adenosylmethionine decarboxylase (Mus musculus). The assay can be described thus: Effect of compound on S-Adenosyl-methionine decarboxylase (AdoMetDC) activity expressed as percent of untreated control for (AdoMetDC) (1 uM at 6 hr).
The test system of assay [17] is L1210. Kind of assay: Compound level in L1210 cells after 48 hours of incubation at initial concentration of 5 uM is expressed as nmol/10e6 cells. It is filed as functional, Mus musculus. The gist of the method:
(§3)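 Murine L1210 leukemia cells were kept in logarithmic growth as a suspension in RPMI-1640 with 10% NuSerum, 2% HEPES-MOPS buffer and 1 mM aminoguanidine, at 37 °C under 5% CO2. Log-phase cells were exposed to the analogue for 48 h. Intracellular analogue content is reported per 10^6 cells.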

The subject of assay [18] is L1210. The assay can be described thus: Compound was evaluated for its impact on spermine levels after 48 hr at concentration 5 uM. It is filed as functional, Mus musculus. The gist of the method:
(§4)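 Murine L1210 leukemia cells in log-phase suspension (RPMI-1640, 10% NuSerum, 2% HEPES-MOPS, 1 mM aminoguanidine, 37 °C, 5% CO2) exposed to analogue for 48 h. Cells washed twice in cold RPMI-1640, extracted with 0.6 N perchloric acid, and polyamines quantified by HPLC. Spermine is reported as % of untreated control.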

Assay [19] has as its system L1210. The assay can be described thus: Compound was evaluated for its impact on spermidine levels after 48 hr at concentration 1 uM. It is filed as functional, Mus musculus. The gist of the method:
(§5)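 L1210 suspension cultures were grown in RPMI-1640 with 10% NuSerum, 2% HEPES-MOPS and 1 mM aminoguanidine (37 °C, 5% CO2). Log-phase cells were treated for 48 h, then washed twice in cold RPMI-1640 and pelleted. Pellets were extracted with 0.6 N perchloric acid, and supernatants were held at −20 °C until HPLC. Polyamine levels are given as % of untreated controls.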

In assay [20] the test system is L1210. The assay can be described thus: Compound was evaluated for its impact on spermidine levels after 48 hr at concentration 5 uM. The class given is functional, Mus musculus. The gist of the method: as §5
Assay [21] concerns L1210. The assay can be described thus: Compound was evaluated for its impact on spermine levels after 48 hr at concentration 1 uM. The class given is functional, Mus musculus. The gist of the method:
as §4

Assay [22] relates to L1210. Kind of assay: Compound was evaluated for its impact on putrescine (Put) levels after 48 hr at concentration 5 uM. The class given is functional, Mus musculus. The gist of the method: as §5
In assay [23] the test system is L1210. Kind of assay: Compound level in L1210 cells after 48 hours of incubation at initial concentration of 1 uM is expressed as nmol/10e6 cells. It is filed as functional, Mus musculus. In outline:
as §3

In assay [24] the test system is L1210. Kind of assay: Compound was evaluated for its impact on putrescine (Put) levels after 48 hr at concentration 1 uM. It is filed as functional, Mus musculus. The gist of the method: as §5
The target of assay [25] is T1, Ornithine decarboxylase (Mus musculus). The assay can be described thus: Effect of compound on ornithine decarboxylase (ODC) activity expressed as percent of untreated control for ODC (1 uM at 4 h(or 48h)). In outline:
as §1

Chain of Spermidine/spermine N(1)-acetyltransferase (SAT) (Mus musculus) (P48026 whole entry, looked up): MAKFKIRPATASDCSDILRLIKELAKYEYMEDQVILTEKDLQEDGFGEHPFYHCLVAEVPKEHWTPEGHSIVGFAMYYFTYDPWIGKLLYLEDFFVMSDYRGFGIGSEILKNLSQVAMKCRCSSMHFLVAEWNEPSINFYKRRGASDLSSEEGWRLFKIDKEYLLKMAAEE
Chain of Spermidine/spermine N(1)-acetyltransferase (SAT) (Mus musculus) (Q6P8J2 whole entry, looked up): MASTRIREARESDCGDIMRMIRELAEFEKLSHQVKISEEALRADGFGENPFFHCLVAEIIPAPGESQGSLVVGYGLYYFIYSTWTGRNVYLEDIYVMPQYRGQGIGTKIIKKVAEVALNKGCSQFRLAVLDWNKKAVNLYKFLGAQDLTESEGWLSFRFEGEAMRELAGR

For the compound `CCNCCCNCCCCNCCCN`, the Activity is 10% in assay [1], 27% in assay [2] and 150% in assay [3].
On to `CNCCCNCCCNCCCNC`, for which the Activity in the assay with L1210 [4] was 1.84; in the assay on L1210 [11], 2.14; in assay [15], 6%; in assay [2] it was 49%; in assay [3], 200%. Moreover, the Polyamine with L1210 [5] came out at 27%; with L1210 [6], 5%; in the assay with L1210 [7], 3%; with L1210 [8], 36%; with L1210 [9], 0%; in the assay on L1210 [12] it was 0%. Further, the Ki in the assay with L1210 [10] was 5600 nM. Further, the IC50 with L1210 [13] is more than 100000 nM; in the assay on L1210 [14], 2500 nM.
For the compound `CC(C)(C)NCCCCNCCCCNCCCCNC(C)(C)C`, the Polyamine with L1210 [5] turned out to be 72%; in the assay on L1210 [6], 85%; in the assay with L1210 [7], 58%; in the assay on L1210 [8] it was 94%; with L1210 [9], 55%; in the assay on L1210 [12] it was 83%. The same compound returned a Ki in the assay with L1210 [10] of 56000 nM. The IC50 is more than 100000 nM in the assay on L1210 [13] and 3000 nM in the assay with L1210 [14]. Moreover, the Activity in assay [15] and in assay [16] was 100% in each case.
Take `CNCCCCNCCCCNCCCCNC`: the Activity with L1210 [4] came out at 1.03; with L1210 [11], 1.49; in [15], 4%; in [2] it was 45%; in assay [3], 140%. Besides, the Polyamine in the assay with L1210 [5] came out at 27%; in the assay on L1210 [6], 0%; in the assay on L1210 [7], 0%; with L1210 [8], 30%; with L1210 [9], 0%; in the assay with L1210 [12] it was 0%. The compound also came in with an inhibitory constant (Ki) with L1210 [10] of 970 nM. Also, the IC50 in the assay on L1210 [13] was more than 100000 nM; with L1210 [14], 320 nM.
As for `CCNCCCCNCCCNCCCCNCC`, the Activity is 1.5 in the assay with L1210 [17]; 0.76 with L1210 [23]; 28% in [2]; 120% in [3]; 5% in [25]. Further, the Polyamine with L1210 [18] worked out at 27%; in the assay with L1210 [19] it was 41%; in the assay on L1210 [20], 0%; in the assay on L1210 [21], 52%; with L1210 [22] it was 0%; with L1210 [24], 81%. The compound also showed a Ki with L1210 [10] of 4000 nM. Also, the IC50 worked out at 1000 nM in the assay with L1210 [13] and 180 nM in the assay on L1210 [14].
